Residue numbers refer to the chain shown, from its start. Values joined by “and” are separate entries in the source; they are usually repeats but may differ in a detail not shown here. Identical values can stand only once.
Key:
CYP2B6 [1] = biological target: T1, CYP2B6 (Homo sapiens, UniProt P20813, K262R/Y226H); assay: Cumene hydroperoxide; type: biochemical; details: for IC50: CuOOH-based IC50, CYP2B6
T1 sequence (P20813 with tags, fused parts or gaps Y226H/K262R): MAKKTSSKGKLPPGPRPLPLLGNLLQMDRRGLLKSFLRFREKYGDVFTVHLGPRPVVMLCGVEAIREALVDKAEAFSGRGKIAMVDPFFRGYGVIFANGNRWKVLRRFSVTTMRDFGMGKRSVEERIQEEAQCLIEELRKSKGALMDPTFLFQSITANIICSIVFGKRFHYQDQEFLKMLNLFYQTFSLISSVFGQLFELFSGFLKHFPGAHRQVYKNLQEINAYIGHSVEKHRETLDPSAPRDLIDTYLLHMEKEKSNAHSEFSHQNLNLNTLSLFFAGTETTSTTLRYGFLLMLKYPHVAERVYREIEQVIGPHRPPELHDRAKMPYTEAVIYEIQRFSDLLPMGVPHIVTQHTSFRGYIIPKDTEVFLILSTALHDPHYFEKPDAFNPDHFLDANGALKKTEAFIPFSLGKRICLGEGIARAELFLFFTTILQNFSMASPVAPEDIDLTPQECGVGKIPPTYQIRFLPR
Summary of the method: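 Purified CYP2B6 was tested alone or with cyt b5 (CYP:cyt b5 1:2) in HEPES buffer at 37 °C, with 7-EFC near KM and varying test compound. Reactions started with 0.5 mM cumene hydroperoxide. For kinetics, 7-HFC formation was followed continuously in stirred 500 µL of 0–200 µM 7-EFC. Initial-slope rates were fitted to Michaelis–Menten. IC50 came from a four-parameter logistic fit. Mean ± SD, n=3.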

CYP2B4 I363V [2] = biological target: T2, CYP2B4 I363V (Oryctolagus cuniculus, UniProt P00178, H226Y/I363V); assay: NADPH-dependent 7-EFC O-deethylation kinetics; type: biochemical, rabbit
T2 sequence (P00178 with tags, fused parts or gaps H226Y/I363V limits assumed): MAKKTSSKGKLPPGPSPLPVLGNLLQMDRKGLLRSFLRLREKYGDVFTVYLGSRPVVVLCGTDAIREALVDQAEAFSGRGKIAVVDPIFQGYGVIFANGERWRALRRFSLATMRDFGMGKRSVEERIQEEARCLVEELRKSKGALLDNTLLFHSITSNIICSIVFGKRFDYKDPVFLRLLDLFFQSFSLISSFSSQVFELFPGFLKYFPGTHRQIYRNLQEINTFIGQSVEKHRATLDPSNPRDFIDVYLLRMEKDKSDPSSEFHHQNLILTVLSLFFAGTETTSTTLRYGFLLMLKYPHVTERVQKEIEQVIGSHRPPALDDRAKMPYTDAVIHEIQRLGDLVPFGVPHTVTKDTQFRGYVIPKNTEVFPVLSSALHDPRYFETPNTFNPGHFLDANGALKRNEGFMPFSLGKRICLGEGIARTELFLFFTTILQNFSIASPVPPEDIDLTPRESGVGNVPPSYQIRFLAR
Summary of the method: (§1)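 Purified CYP2B was reconstituted with POR and cyt b5 (molar 1:4:2 or 1:4:0), 2.5–5 pmol CYP, in 100 µL HEPES pH 7.4 with 7-EFC at 37 °C. After 5 min preincubation, 1 mM NADPH was added. After 5 min, reactions were quenched with ice-cold acetonitrile and diluted into 0.1 M Tris pH 9.0. 7-HFC was measured by fluorescence (ex 410/em 510 nm) against a daily 0–50 µM 7-HFC standard curve.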

CYP2B1 = biological target: T3, CYP2B1 (Rattus norvegicus, UniProt P00176); assay: NADPH-dependent 7-EFC O-deethylation kinetics; type: biochemical
T3 sequence (P00176 1-491): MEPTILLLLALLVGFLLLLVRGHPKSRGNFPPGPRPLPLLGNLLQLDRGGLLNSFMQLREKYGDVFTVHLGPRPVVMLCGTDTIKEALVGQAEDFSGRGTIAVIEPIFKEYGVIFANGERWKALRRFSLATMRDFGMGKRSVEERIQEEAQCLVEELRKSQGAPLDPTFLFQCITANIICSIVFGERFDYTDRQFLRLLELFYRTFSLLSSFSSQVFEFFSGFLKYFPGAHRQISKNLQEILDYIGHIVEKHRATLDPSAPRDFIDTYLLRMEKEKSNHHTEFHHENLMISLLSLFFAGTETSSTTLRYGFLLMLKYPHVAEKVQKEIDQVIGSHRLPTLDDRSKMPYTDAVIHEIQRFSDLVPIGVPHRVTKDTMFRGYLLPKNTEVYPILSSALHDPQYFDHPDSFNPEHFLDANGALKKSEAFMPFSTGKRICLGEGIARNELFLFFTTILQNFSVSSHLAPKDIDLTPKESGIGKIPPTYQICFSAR
Summary of the method: as §1

CYP2B6 [3] = biological target: T1, CYP2B6; assay: Incubation of POA with CYP2B6, UPLC-MS search for oxidative metabolites; type: in vitro ADME; details: POA incubated with CYP2B6, with or without NADPH
CYP2B4 [4] = biological target: T4, CYP2B4 (Oryctolagus cuniculus, UniProt P00178, H226Y); assay: NADPH-dependent 7-EFC O-deethylation enzyme inhibition assay; type: biochemical, rabbit; details: for mechanism of inhibition: CYP2B4, non-linear regression analysis
T4 sequence (P00178 with tags, fused parts or gaps H226Y): T2 sequence (P00178 with tags, fused parts or gaps H226Y/I363V limits assumed) with V344I

CYP2B4 [5] = biological target: T4, CYP2B4; assay: NADPH oxidation assay; type: biochemical, rabbit; details: CYP:POR:cyt b5 1:4:2, 20 μM inhibitor, 37 °C
Summary of the method: (§2)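 Purified CYP2B was reconstituted with POR and cyt b5 at CYP:POR:cyt b5 1:4:2, or 0:4:2 for the partner-only control. Mixtures contained ligand (20 µM unless stated) and 1% acetone in 300 µL. After 5 min preincubation at 37 °C, 0.2 mM NADPH was added. NADPH consumption was recorded kinetically as the A340 decrease (ε 6.22 mM-1 cm-1). Rates are nmol/min/nmol P450, mean ± SD of three independent experiments.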

human CYP2B6 = assay: Spectral binding titration; details: CYP2B6 spectral titration, with vs without POR
CYP2B6 [6] = biological target: T1, CYP2B6; assay: Spectral binding titration; details: for Kd: KS
CYP2B6 L363V [7] = biological target: T5, CYP2B6 L363V (Homo sapiens, UniProt P20813, K262R/L363V/Y226H); assay: NADPH-dependent 7-EFC O-deethylation enzyme inhibition assay; type: biochemical
T5 sequence (P20813 with tags, fused parts or gaps Y226H/K262R/L363V limits assumed): T1 sequence (P20813 with tags, fused parts or gaps Y226H/K262R) with L344V

CYP2B6 [8] = biological target: T1, CYP2B6; assay: as above; type: biochemical; details: for mechanism of inhibition: CYP2B6, non-linear regression analysis; for IC50: NADPH-based IC50, CYP2B6
rat CYP2B1 = biological target: T6, rat CYP2B1 (Rattus norvegicus, UniProt P00176); assay: Spectral binding titration; details: spectral binding titrations
T6 sequence (P00176 1-491): T3 sequence (P00176 1-491)

CYP2B4 I363V [9] = biological target: T2, CYP2B4 I363V; details: CYP2B4 I363V valine mutant
rabbit CYP2B4 = biological target: T7, rabbit CYP2B4 (Oryctolagus cuniculus, UniProt P00178, A26S/E2A/G22K/H226Y/H23K/H27K/K25S/P24T/R29K); assay: Spectral binding titration; details: spectral binding titrations
T7 sequence (P00178 with tags, fused parts or gaps H226Y limits assumed): T2 sequence (P00178 with tags, fused parts or gaps H226Y/I363V limits assumed) with V344I

CYP2B6 L363V [10] = biological target: T5, CYP2B6 L363V; details: CYP2B6 L363V valine mutant
POR:cyt b5 = POR:cyt b5 (Rattus norvegicus, UniProt P00173+P00388); assay: NADPH oxidation assay, redox partners only; type: biochemical; details: control POR:cyt b5=4:2 without CYP; 20 μM 4-CPI; 37 °C
Summary of the method: as §2

[11] = CYP2B6, with POR (1 μM CYP, 4 μM POR), HEPES buffer
[12] = CYP2B6, without POR, HEPES buffer
[13] = CYP2B6, without POR, sucrose buffer
[14] = KI, CYP2B6, CYP:POR:cyt b5 1:4:2, 0-200 μM 7-EFC, 37 °C
[15] = Ki,app (Cheng-Prusoff from IC50), CYP2B6, absence of cyt b5
[16] = Ki,app (Cheng-Prusoff from IC50), CYP2B6, presence of cyt b5

POR:cyt b5, sequence (P00388 whole entry): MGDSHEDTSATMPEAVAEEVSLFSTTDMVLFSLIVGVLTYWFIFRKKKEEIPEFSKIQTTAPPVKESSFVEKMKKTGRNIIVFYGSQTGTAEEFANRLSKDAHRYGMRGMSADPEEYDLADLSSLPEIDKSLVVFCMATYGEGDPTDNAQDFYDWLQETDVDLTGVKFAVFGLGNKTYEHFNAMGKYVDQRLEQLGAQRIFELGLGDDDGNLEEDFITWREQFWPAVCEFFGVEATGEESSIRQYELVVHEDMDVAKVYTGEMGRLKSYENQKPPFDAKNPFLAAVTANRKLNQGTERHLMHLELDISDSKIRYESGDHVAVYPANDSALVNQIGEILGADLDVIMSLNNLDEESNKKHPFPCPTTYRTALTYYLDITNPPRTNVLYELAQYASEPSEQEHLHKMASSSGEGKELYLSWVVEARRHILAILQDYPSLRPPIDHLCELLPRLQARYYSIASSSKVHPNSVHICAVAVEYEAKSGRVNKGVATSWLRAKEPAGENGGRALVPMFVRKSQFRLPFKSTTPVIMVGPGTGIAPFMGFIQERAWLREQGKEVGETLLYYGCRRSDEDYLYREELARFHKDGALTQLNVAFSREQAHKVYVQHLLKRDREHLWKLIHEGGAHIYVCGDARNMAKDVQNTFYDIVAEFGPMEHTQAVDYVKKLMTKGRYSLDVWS
POR:cyt b5, sequence (P00173 whole entry): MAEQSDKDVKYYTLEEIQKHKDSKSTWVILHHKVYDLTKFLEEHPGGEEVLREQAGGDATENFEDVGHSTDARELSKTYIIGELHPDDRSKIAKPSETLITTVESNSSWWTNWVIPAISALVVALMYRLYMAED

SMILES | Ki (CYP2B4 [4]) [nM] | mechanism of inhibition (CYP2B4 [4]) | NADPH oxidation rate (CYP2B4 [5]) [nmol/min/nmolP450] | fold increase of KS (decrease in affinity) on including POR (human CYP2B6) | Type-II (%) (CYP2B6 [6]; [11]) | Type-II (%) (CYP2B6 [6]; [12]) | Type-II (%) (CYP2B6 [6]; [13]) | Kd (CYP2B6 [6]; [11]) [nM] | Kd (CYP2B6 [6]; [12]) [nM] | Kd (CYP2B6 [6]; [13]) [nM] | Ki (CYP2B6 L363V [7]) [nM] | mechanism of inhibition (CYP2B6 [8]) | Ki (CYP2B6 [8]; [14]) [nM] | Ki (CYP2B6 [8]; [15]) [nM] | Ki (CYP2B6 [8]; [16]) [nM] | IC50 (CYP2B6 [8]; CYP:POR (no cyt b5)) [nM] | IC50 (CYP2B6 [8]; CYP:POR:cyt b5) [nM] | further results
CCOc1ccc2c(C(F)(F)F)cc(=O)oc2c1 [7-EFC, 7-Ethoxy-4-(trifluoromethyl)coumarin, reference compound] |  |  |  |  |  |  |  |  |  |  |  |  |  |  |  |  |  | kcat of 7-EFC O-deethylation (CYP2B6 [1]; CYP2B6 with CuOOH): 0.007 s⁻¹; Km (CYP2B6 [1]; human, CYP2B6 enzyme with cumene hydroperoxide, pH 7.4): 56 µM; Michaelis constant for 7-EFC (CYP2B4 I363V [2]): ~ 120 μM; Michaelis constant for 7-EFC (CYP2B1): ~ 120 μM
Nc1ccc(Oc2ccccc2)cc1 [POA, 4-(phenoxy)aniline] | 1300 ± 650 | competitive inhibitors | 33±2 | 4.2 fold and 4-6 fold | 9.2±3.3 | 16±1 | 26±1 | 2800 ± 1400 | 670 ± 360 | 1200 ± 200 | 67000 ± 10000 | competitive inhibitors | 13000 ± 1900 | 7500 | 13500 | 15000 ± 1000 | 27000 ± 5000 | IC50 (CYP2B6 [1]; CYP alone): 38000 ± 7000 nM; IC50 (CYP2B6 [1]; CYP:cyt b5): 44000 ± 14000 nM; CYP-mediated oxidative metabolites identified by UPLC-MS (CYP2B6 [3]): no potential CYP-mediated oxidative metabolites; mechanism of inhibition (CYP2B6 L363V [7]; CYP2B6 L363V, non-linear regression analysis): non-competitive inhibitor; fold increase of IC50 by cyt b5 (CYP2B6 [8]; CYP2B6, NADPH-driven, with vs without cyt b5): 1.8 fold
Nc1ccc(Cc2ccc(Cl)cc2Cl)cc1 [2′4′DCBA, 4-[(2′,4′-dichlorophenyl)methyl]aniline] |  |  |  |  |  |  |  |  |  |  |  |  |  |  |  |  |  | relative affinity among the ligands tested (rat CYP2B1): highest affinity; relative affinity among the congeners (CYP2B4 I363V [9]): highest affinity; relative affinity among the ligands tested (rabbit CYP2B4): highest affinity; relative affinity among the congeners (CYP2B6 L363V [10]): highest affinity; relative affinity among the ligands tested (CYP2B6 [6]; spectral binding titrations, CYP2B6): highest affinity
Nc1ccc(Oc2cc(Cl)c(Cl)cc2Cl)cc1 [2′4′5′TCPOA, 4-(2′,4′,5′-trichlorophenoxy)aniline] | 370 ± 40 | competitive inhibitors | 20±1 | 4-6 fold | 17±3 | 19±1 | 9±1 | 8100 ± 1700 | 1400 ± 400 | 700 ± 300 | 750 ± 100 | competitive inhibitors | 640 ± 80 | 1800 | 220 | 3700 ± 300 | 430 ± 40 | fold increase of KS (decrease in affinity) on including POR (human CYP2B6; listed as 2′4′5′-TCPOA): 5.8 fold
Clc1ccc(-c2c[nH]cn2)cc1 [4-CPI, 4-(4-chlorophenyl)imidazole, reference compound] |  |  | 10±1 |  |  |  |  |  |  |  |  |  |  |  |  |  |  | NADPH oxidation rate (POR:cyt b5): 12±1 nmol/min/nmolP450

From PMC5831081 (Biochemistry, 2017)
